Test results taken from ChEMBL document CHEMBL1123563, “New antifilarial agents. 1. Epoxy sulfonamides and ethynesulfonamides” (J Med Chem, 1987).
Calls of active or inactive are those of the source.

What was measured:
[1] = tested on: molinema dessetae; assay: Antifilarial activity against Molinema dessetae in vivo against female adult worms at a dose of 200 mg/kg subcutaneously once a day for 5 days; Inactive; type: functional, organism-based; set-up: dose 200 mg/kg
Summary of the method: (§1)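 Proechimys oris of both sexes were each infected with 200 infective larvae dissected from Aedes aegypti mosquitoes. Microfilaremia was checked, and the rodents were treated 150–180 days post-infection. Compound was given subcutaneously as a 1% carboxymethylcellulose suspension once daily for 5 consecutive days. Microfilaremia was followed for 6 weeks, then adult male and female worms were counted at autopsy. A compound was scored active if no males and ≤1.6 females were found (p = 0.12).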

[2] = tested on: molinema dessetae;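 also: in vitro assay on infective-stage larvae, EC90 being the concentration lethal to 90% of larvae after 7 days of exposure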
[3] = Antifilarial activity against Molinema dessetae in vivo in Proechimys oris the natural host at a dose of 200 mg/kg subcutaneously once a day for 5 days. Value is expressed as number of infected P. oris.; type: functional; details: route subcutaneous; summary of the method: as §1
[4] = tested on: molinema dessetae; assay: Antifilarial activity against Molinema dessetae in vivo against male adult worms at a dose of 200 mg/kg subcutaneously once a day for 5 days; Inactive; type: functional, organism-based; set-up: dose 200 mg/kg; summary of the method: as §1
[5] = Effective concentration of compound necessary to kill 50% of infective larvae of Molinema dessetae after 7 days was determined in vitro; type: functional
[6] = tested on: molinema dessetae; assay: Effective concentration of compound necessary to kill 90% of infective larvae of Molinema dessetae after 7 days was determined in vitro; Value ranges from 100-500; type: functional
Summary of the method: (§2)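 Infective larvae from the intermediate host were decontaminated and held 20 per 1.5 mL in a biphasic medium: L929 feeder layer with RPMI and fetal calf serum (90:10), plus penicillin and streptomycin. Compound solutions at several concentrations were made in DMSO, and 10 μL of each was added. After 7 days, survival was corrected by control, in duplicate runs. EC ranges are given in μM.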

[7] = Effective concentration of compound necessary to kill 50% of infective larvae of Molinema dessetae after 7 days was determined in vitro; Value ranges from 20-100; type: functional; summary of the method: as §2
[8] = Effective concentration of compound necessary to kill 50% of infective larvae of Molinema dessetae after 7 days was determined in vitro; Value ranges from 100-500; type: functional; summary of the method: as §2
[9] = tested on: molinema dessetae; assay: Effective concentration of compound necessary to kill 90% of infective larvae of Molinema dessetae after 7 days was determined in vitro; Value ranges from 20-100; type: functional; summary of the method: as §2
[10] = Antifilarial activity against Molinema dessetae in vivo in Proechimys oris the natural host at a dose of 100 mg/kg subcutaneously once a day for 5 days. Value is expressed as number of infected P. oris.; type: functional; details: route subcutaneous; summary of the method: as §1
[11] = tested on: molinema dessetae; assay: Antifilarial activity against Molinema dessetae in vivo against male adult worms at a dose of 100 mg/kg subcutaneously once a day for 5 days; Inactive; type: functional, organism-based; set-up: dose 100 mg/kg; summary of the method: as §1
[12] = tested on: molinema dessetae; assay: Antifilarial activity against Molinema dessetae in vivo against female adult worms at a dose of 100 mg/kg subcutaneously once a day for 5 days; Inactive; type: functional, organism-based; set-up: dose 100 mg/kg; summary of the method: as §1
[13] = tested on: molinema dessetae; assay: Antifilarial activity against Molinema dessetae in vivo against male adult worms at a dose of 100 mg/kg subcutaneously once a day for 5 days; Active; type: functional, organism-based; set-up: dose 100 mg/kg; summary of the method: as §1
[14] = Antifilarial activity against Molinema dessetae in vivo in Proechimys oris the natural host at a dose of 10 mg/kg subcutaneously once a day for 5 days. Value is expressed as number of infected P. oris.; type: functional; details: route subcutaneous; summary of the method: as §1
[15] = tested on: molinema dessetae; assay: Antifilarial activity against Molinema dessetae in vivo against female adult worms at a dose of 200 mg/kg subcutaneously once a day for 5 days; Active; type: functional, organism-based; set-up: dose 200 mg/kg; summary of the method: as §1
[16] = tested on: molinema dessetae; assay: Antifilarial activity against Molinema dessetae in vivo against female adult worms at a dose of 10 mg/kg subcutaneously once a day for 5 days; Inactive; type: functional, organism-based; set-up: dose 10 mg/kg; summary of the method: as §1
[17] = tested on: molinema dessetae; assay: Antifilarial activity against Molinema dessetae in vivo against male adult worms at a dose of 200 mg/kg subcutaneously once a day for 5 days; Active; type: functional, organism-based; set-up: dose 200 mg/kg; summary of the method: as §1

Compound | EC90 [2] | Activity [1] | Activity [3] | Activity [4] | EC50 [5] | also measured
Cc1ccc(C2OC2S(=O)(=O)N2CCN(C)CC2)cc1 (stereo not drawn) | – | inactive | 2 | inactive | – | EC90 [6]: 500 µM; EC50 [7]: 100 µM
CCCCCCc1ccc(C2OC2S(=O)(=O)N2CCOCC2)cc1 (stereo not drawn) | – | inactive | 1 | inactive | – | –
CN(C)S(=O)(=O)/C=C\c1ccccc1 | – | – | – | – | – | EC90 [6]: 500 µM; EC50 [8]: 500 µM
CCOC(=O)N1CCN(S(=O)(=O)C2OC2c2ccccc2)CC1 (stereo not drawn) | – | inactive | 2 | inactive | < 20 µM | EC90 [9]: 100 µM
O=S(=O)(C1CC1c1ccccc1)N1CCOCC1 (stereo not drawn) | – | inactive | 2 | inactive | – | –
CN1CCN(S(=O)(=O)[C@@H]2O[C@@H]2c2ccccc2)CC1 | – | – | – | – | – | EC90 [6]: 500 µM; Activity [10]: 2; Activity [11]: inactive; Activity [12]: inactive; EC50 [7]: 100 µM
C[C@@H]1O[C@H]1S(=O)(=O)N1CCOCC1 | > 500 µM | inactive | 2 | inactive | > 500 µM | –
CN1CCNCC1 [METHYLPIPERAZINE] | > 500 µM | – | – | – | > 500 µM | –
O=S(=O)(C1OC1c1ccccc1)N1CCN(c2cccc(C(F)(F)F)c2)CC1 (stereo not drawn) | – | inactive | 2 | inactive | – | EC90 [9]: 100 µM; EC50 [7]: 100 µM
IVERMECTIN | – | – | – | – | < 20 µM | –
CN(C)S(=O)(=O)[C@@H]1O[C@@H]1c1ccccc1 | – | – | – | – | – | EC90 [6]: 500 µM; EC50 [8]: 500 µM
O=S(=O)(C1OC1c1ccc(Cl)c(Cl)c1)N1CCCC1 (stereo not drawn) | – | – | – | – | – | EC90 [9]: 100 µM; EC50 [7]: 100 µM
CC1OC1S(=O)(=O)N(C)C (stereo not drawn) | – | inactive | 2 | inactive | – | EC90 [6]: 500 µM; EC50 [7]: 100 µM
O=S(=O)([C@@H]1O[C@@H]1c1ccccc1)N1CCOCC1 | – | inactive | 2 | inactive | – | EC90 [6]: 500 µM; EC50 [7]: 100 µM
O=S(=O)(C1OC1c1ccccc1)N1CCN(c2ccccc2)CC1 (stereo not drawn) | – | – | – | – | – | Activity [10]: 2; EC90 [9]: 100 µM; Activity [11]: inactive; Activity [12]: inactive; EC50 [7]: 100 µM
C1COCCN1 [MORPHOLINE] | > 500 µM | – | – | – | > 500 µM | –
Cc1cccc(C2OC2S(=O)(=O)N2CCN(C)CC2)c1 (stereo not drawn) | – | – | – | – | – | EC90 [6]: 500 µM; EC50 [8]: 500 µM
O=S(=O)(C1OC1c1ccc(Cl)c(Cl)c1)N1CCOCC1 (stereo not drawn) | – | – | 2 | – | < 20 µM | EC90 [9]: 100 µM; Activity [15]: Active; Activity [17]: Active
O=S(=O)(C1OC1c1ccc(Cl)cc1)N1CCOCC1 (stereo not drawn) | – | inactive | 2 | inactive | – | EC90 [6]: 500 µM; EC50 [7]: 100 µM
O=C(CN1CCOCC1)c1ccccc1 | > 500 µM | – | – | – | > 500 µM | Activity [10]: 2; Activity [11]: inactive; Activity [12]: inactive

Further lines, with some results ahead:

EC90 [2] | Compound | Activity [1] | Activity [3] | Activity [4] | EC50 [5] | also measured
> 500 µM | C[C@@]1(c2ccccc2)O[C@@H]1S(=O)(=O)N1CCOCC1 | inactive | 2 | inactive | > 500 µM | –
> 500 µM | C[C@]1(c2ccccc2)O[C@@H]1S(=O)(=O)N1CCOCC1 | inactive | 2 | inactive | > 500 µM | –
< 20 µM | Cc1cccc(C2OC2S(=O)(=O)N2CCOCC2)c1 (stereo not drawn) | inactive | 2 | inactive | < 20 µM | –
< 20 µM | O=[N+]([O-])c1ccc(C2OC2S(=O)(=O)N2CCOCC2)cc1 (stereo not drawn) | – | – | – | < 20 µM | –
> 500 µM | O=S(=O)(/C=C/c1ccccc1)N1CCOCC1 | inactive | 2 | inactive | > 500 µM | –
< 20 µM | CN1CCN(S(=O)(=O)C#Cc2ccccc2)CC1 | inactive | 1 | inactive | < 20 µM | –
> 500 µM | CN1CCN(S(=O)(=O)C2CC2c2ccccc2)CC1 (stereo not drawn) | inactive | 2 | inactive | – | EC50 [8]: 500 µM
> 500 µM | CN1CCN(CC(=O)c2ccccc2)CC1 | – | – | – | > 500 µM | Activity [10]: 1; Activity [11]: inactive; Activity [12]: inactive
> 500 µM | C[C@H]1O[C@H]1S(=O)(=O)N1CCOCC1 | – | – | – | – | EC50 [8]: 500 µM
< 20 µM | O=S(=O)(C#Cc1ccccc1)N1CCOCC1 | – | 2 | – | < 20 µM | Activity [10]: 2; Activity [13]: Active; Activity [14]: 2; Activity [15]: Active; Activity [16]: inactive; Activity [17]: Active
> 500 µM | CN1CCN(S(=O)(=O)/C=C/c2ccccc2)CC1 | inactive | 1 | inactive | – | EC50 [8]: 500 µM
> 500 µM | C=C(CS(=O)(=O)N1CCN(C)CC1)c1ccccc1 | – | – | – | – | EC50 [8]: 500 µM
> 500 µM | O=C(CS(=O)(=O)N1CCOCC1)c1ccccc1 | inactive | 2 | inactive | > 500 µM | –
< 20 µM | Cc1ccccc1C1OC1S(=O)(=O)N1CCOCC1 (stereo not drawn) | inactive | 1 | inactive | < 20 µM | –
> 500 µM | CCN(CC)C(=O)N1CCN(C)CC1 [DIETHYLCARBAMAZINE] | – | 2 | – | > 500 µM | Activity [15]: Active; Activity [17]: Active
> 500 µM | O=S(=O)(/C=C\c1ccccc1)N1CCOCC1 | – | – | – | – | EC50 [8]: 500 µM
> 500 µM | CN(C)S(=O)(=O)C#Cc1ccccc1 | inactive | 2 | – | – | EC50 [8]: 500 µM; Activity [17]: Active
> 500 µM | CN1CCN(S(=O)(=O)CC(=O)c2ccccc2)CC1 | – | – | – | > 500 µM | –
